Source: PubChem (several laboratories)
SENP8 block-1: inhibitors of human SENP8 protease | inhibition, % at 20 µM | recombinant SENP8, Nedd8 substrate fluorescence | AID 602440 | 0.64% of 360,000 active | Q96LD8; in the data active = inhibition mostly above about 40%, no sharp cut-off; inactive = mostly below about 27%
SENP7 block: SENP7 protease inhibition; inhibition, % at 5 µM; Q9BQF6; 1.5% of 330,000 active; recombinant SENP7, Z-RLRGG-aminoluciferin luminescence, 40 min; AID 434973;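 active = inhibition above about 50% at the single test dose, limit read from the data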;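 note: plate controls were DMSO with enzyme for no effect and no enzyme buffer wells for full effect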
Target sequence (Q9BQF6 706-1050 limits assumed): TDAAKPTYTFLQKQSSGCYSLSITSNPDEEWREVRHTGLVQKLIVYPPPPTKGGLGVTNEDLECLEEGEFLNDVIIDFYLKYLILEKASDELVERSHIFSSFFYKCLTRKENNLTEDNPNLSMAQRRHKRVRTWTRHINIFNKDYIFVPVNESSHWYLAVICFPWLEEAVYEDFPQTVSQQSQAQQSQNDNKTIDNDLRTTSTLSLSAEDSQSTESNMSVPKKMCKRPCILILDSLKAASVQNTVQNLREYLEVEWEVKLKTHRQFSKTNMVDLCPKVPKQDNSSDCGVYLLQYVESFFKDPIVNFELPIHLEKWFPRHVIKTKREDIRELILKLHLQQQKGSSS
Platelet DG rel: modulates dense granule release in human platelets | 0.22% of 300,000 active | inhibition, %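 (compounds screened at 7.5 µM in platelet-rich plasma)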 | human platelet-rich plasma, SFLLRN dense granule ATP release, luminescence;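 active = mean replicate score, as percent of positive control, at or above 50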
SENP8 block-2: blocks the human protease SENP8. Q96LD8. purified SENP8, Z-RLRGG-aminoluciferin cleavage, luminescence. inhibition, % at 10 µM. 1.2% of 330,000 active. AID 2540; in the data active = inhibition above about 50%
SENP1 inh: blocks the human SENP1 SUMO protease catalytic domain; Q9P0U3; recombinant SENP1 catalytic domain, CyPet-SUMO1-YPet FRET cleavage; inhibition, % at 10 µM; 0.21% of 360,000 active; AID 624204;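 active = inhibition at least 30% at 10 µM, raw YFP signal under a set limit, fluorescence ratio 0.5 to 1.5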;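 note: 0% = enzyme with DMSO and 100% = no enzyme wells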
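Assay system – human recombinant His6-tagged SENP1 catalytic domain enzyme · Input – SENP1 enzyme, 20 pM final · Buffer or medium – Tris pH 8 buffer plus EDTA, NaCl, BME, BSA, NP40, catalase · Schedule – 50 min reaction at room temperature · Technique – FRET read of cyan and yellow fluorescence · Control set – no-enzyme wells low, DMSO-plus-enzyme wells high control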
SENP6 block: blocks the human protease SENP6 | Q9GZR1 | Recombinant SENP6 catalytic domain, aminoluciferin luminescence | inhibition, % at 10 µM | 1.8% of 330,000 active | AID 2599;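 active = inhibition above about 50% at the single tested dose, limit read from the data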;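 note: plate controls were DMSO wells with enzyme for no effect and DMSO wells lacking enzyme for full effect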
Target sequence (Q9GZR1 628-1112 limits assumed): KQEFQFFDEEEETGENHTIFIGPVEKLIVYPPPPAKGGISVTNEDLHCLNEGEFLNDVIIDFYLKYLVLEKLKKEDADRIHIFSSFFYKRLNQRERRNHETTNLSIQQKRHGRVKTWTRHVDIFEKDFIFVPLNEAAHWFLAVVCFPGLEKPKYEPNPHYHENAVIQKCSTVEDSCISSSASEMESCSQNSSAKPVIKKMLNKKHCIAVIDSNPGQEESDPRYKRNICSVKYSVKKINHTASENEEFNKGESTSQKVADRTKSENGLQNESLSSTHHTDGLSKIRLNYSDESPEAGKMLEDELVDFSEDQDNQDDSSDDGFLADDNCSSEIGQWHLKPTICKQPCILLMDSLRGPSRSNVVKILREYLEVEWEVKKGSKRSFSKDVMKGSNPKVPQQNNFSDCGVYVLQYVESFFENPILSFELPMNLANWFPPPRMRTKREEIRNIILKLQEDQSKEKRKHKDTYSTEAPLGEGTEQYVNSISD
SENP8 confirm: human SENP8 inhibition, confirmed. 40% of 6,200 active. inhibition, % at 12.5 µM. shares compounds with SENP7 block. Recombinant SENP8, Z-RLRGG-aminoluciferin luminescence, 60 min;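 active = mean inhibition across replicates above about 50%, limit read from the data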
SENP6 conf: confirmation of human SENP6 protease inhibitors; shares compounds with SENP7 block; recombinant SENP6, Z-RLRGG-aminoluciferin luminescence; inhibition, % at 12.5 µM; 58% of 6,200 active; AID 488915
SENP7 confirm: human SENP7 inhibition, confirmed. shares compounds with SENP7 block. recombinant SENP7, Z-RLRGG-aminoluciferin luminescence, 40 min. inhibition, % at 12.5 µM. 69% of 6,200 active. AID 488917
Casp3 SENP sel: inhibits human caspase-3 in SENP selectivity test | shares compounds with SENP7 block | purified caspase-3, Z-DEVD-aminoluciferin luminescence, 60 min | inhibition, % at 12.5 µM | 60% of 6,200 active | AID 488918;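 active = mean inhibition above about 50%, limit read from the data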;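 note: plate controls were enzyme with DMSO for no effect and wells without caspase-3 for full effect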
Luc interf: counter-screen for SENP inhibitors: luminescence interference; Pre-incubated SENP8/Z-RLRGG-aminoluciferin, luciferase luminescence interference; shares compounds with SENP7 block; inhibition, % at 12.5 µM; 39% of 6,200 active;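 active = mean inhibition above about 50% when retested at one dose, limit read from the data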;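 note: plate controls were DMSO wells with completed reaction for no effect and substrate without enzyme for full effect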
An asterisk follows results filed as active; nt = not tested or not shown. Sampled rows, rich in hits. Any-hit rate of the full collection: about 2.6%.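 Rule for the calls, unless noted: active = mean inhibition above about 50% in the one-dose retest (limit read from the data); inactive = the rest.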

SMILES | SENP8 block-1 | SENP7 block | Platelet DG rel | SENP8 block-2 | SENP1 inh | SENP6 block | SENP8 confirm | SENP6 conf | SENP7 confirm | Casp3 SENP sel | Luc interf
COc1cc(/C=C2/SC(=S)N(Cc3ccccc3)C2=O)ccc1O | 28.7 | 4.3 | 11.6 | 0.0 | -28.9 | 49.1 | nt | nt | nt | nt | nt
CCOC(=O)C1(C)CCCN1C(=O)c1c(F)cccc1F (stereo unspecified) | 7.6 | nt | nt | nt | 2.6 | nt | nt | nt | nt | nt | nt
O=C(N/N=C\c1ccc(O)c([N+](=O)[O-])c1)C1COc2ccccc2O1 (stereo unspecified) | 13.7 | 10.2 | -0.8 | 5.6 | -2.6 | -8.6 | nt | nt | nt | nt | nt
CC1CCN(c2ccc3c(c2)S(=O)(=O)c2cccc(C(=O)NC4CC4)c2C3=O)CC1 | 13.0 | 2.8 | nt | 6.7 | -29.1 | -11.5 | nt | nt | nt | nt | nt
COc1ccc2c(CC(=O)OCC(=O)N3CCc4ccccc43)coc2c1 | 8.9 | 1.5 | -3.9 | 0.0 | 0.3 | -2.8 | nt | nt | nt | nt | nt
CCC(CC)c1nnc(NC(=O)CSCC(=O)Nc2cc(C)on2)s1 | 8.8 | 10.9 | 2.8 | -5.9 | 1.6 | -10.4 | nt | nt | nt | nt | nt
N#Cc1c(N2CCOCC2)nsc1-c1ccccc1 | -27.7 | 5.8 | -0.4 | 24.8 | -1.1 | 37.3 | nt | nt | nt | nt | nt
CNc1ccc(C(=O)c2ccccc2C(=O)O)cc1[N+](=O)[O-] | 6.1 | -13.5 | -1.6 | 1.2 | -0.7 | -7.9 | nt | nt | nt | nt | nt
CCN1CCC(O)(C(C(=O)O)c2ccccc2)CC1 (stereo unspecified) | 12.0 | nt | nt | nt | 3.2 | nt | nt | nt | nt | nt | nt
Cc1csc(NC(=O)c2ccc3c(c2)OCO3)n1 | -18.6 | 85.7* | 3.0 | 74.8* | -1.7 | 85.2* | 43.0 | 79.6* | 96.1* | 89.7* | 82.1*
COc1ccc(S(=O)(=O)Nc2ccc(C)c(S(=O)(=O)N3CCOCC3)c2)cc1[N+](=O)[O-] | 2.6 | 11.4 | nt | -3.8 | -0.3 | -6.1 | nt | nt | nt | nt | nt
COc1ccc(S(=O)(=O)N2CCOCC2)cc1NC(=O)c1c(C)noc1C | 10.9 | nt | nt | nt | 1.1 | nt | nt | nt | nt | nt | nt
O=C(NNCc1ccccc1)c1ccccn1 | 19.6 | nt | nt | nt | 1.5 | nt | nt | nt | nt | nt | nt
O=C(c1ccccc1)c1ccc2cc(O)ccc2c1 | -24.7 | 96.1* | 70.5* | 95.7* | 2.5 | 98.9* | 7.2 | 98.9* | 102.1* | 92.2* | 97.3*
COc1ccc(N=C(C)C2=C(O)c3ccccc3C2=O)cc1 | 16.5 | 76.9* | -8.9 | 73.0* | 3.1 | 87.4* | 30.1 | 73.9* | 70.6* | 39.1 | 11.7
O=C(Nc1ccc(C(F)(F)F)cc1)C1CCN(S(=O)(=O)c2ccc(N3CCCC3=O)cc2)CC1 | 5.2 | -3.1 | -6.4 | -1.6 | 0.5 | 0.6 | nt | nt | nt | nt | nt
O=C(Nc1cccc([N+](=O)[O-])c1)c1ccc2ccccc2c1O | 5.4 | 91.7* | 0.4 | 92.3* | 2.9 | 90.5* | -3.5 | 30.5 | 28.4 | 26.9 | 0.3
CCOc1ccc(C2Nc3cccc4cccc(c34)N2)cc1OC | 23.5 | 3.7 | 3.7 | 1.6 | 10.4 | -26.5 | nt | nt | nt | nt | nt
O=C(COC(=O)c1ccc([N+](=O)[O-])s1)Nc1ccccc1 | 33.3 | 36.0 | -3.4 | 53.1* | 2.2 | 64.3* | 81.5* | 88.3* | 50.0 | 20.3 | -5.6
Cc1ccc(OCCn2ncc3ccccc3c2=O)c(C)c1 | 13.8 | -3.5 | 10.3 | -5.9 | 0.3 | -13.9 | nt | nt | nt | nt | nt
CCOC(=O)c1c(C)[nH]c(N=Nc2cccc(OC)c2)c1C | 20.4 | 58.3* | 6.0 | 20.6 | 0.8 | 5.2 | 58.1* | 61.8* | 88.3* | 27.3 | 33.5
Nc1nc(-c2ccc(-c3ccccc3)cc2)cs1 | -417.7 | 72.6* | 10.7 | 67.6* | 3.1 | -16.1 | 10.7 | 82.3* | 96.9* | 54.7* | 28.1
CCOC(=O)c1sc(NC(=O)Nc2ccccc2Cl)cc1C | -40.9 | 99.1* | -0.6 | 94.6* | -1.6 | 94.8* | 94.9* | 96.3* | 99.6* | 88.7* | 42.6
C(=C\c1ccc2ccccc2n1)/c1ccccc1 | -409.7 | 97.9* | 45.0 | 97.6* | 0.8 | 98.2* | 99.3* | 100.7* | 103.9* | 98.6* | 97.2*
COC(=O)Nc1nnc(-c2ccccc2Cl)s1 | -138.6 | 71.7* | 0.1 | 49.8 | -2.5 | 75.7* | 56.9* | 55.7* | 83.3* | 49.5 | 23.2
SMILES | SENP8 block-1 | SENP7 block | Platelet DG rel | SENP8 block-2 | SENP1 inh | SENP6 block | SENP8 confirm | SENP6 conf | SENP7 confirm | Casp3 SENP sel | Luc interf
O=C(COC(=O)c1ccc([N+](=O)[O-])s1)Nc1ccc(F)cc1 | 34.2 | 39.7 | nt | 68.8* | 1.8 | 65.6* | 68.1* | 88.2* | 47.9 | 12.9 | -5.1
COc1cc(Cl)c(C)cc1Nc1ncccn1 | 9.0 | 1.7 | -3.6 | 0.0 | 0.1 | -7.6 | nt | nt | nt | nt | nt
CCC(C)[C@H](NC(=O)Nc1ccc(S(N)(=O)=O)cc1)C(=O)O (stereo partly specified) | 9.6 | -12.5 | 0.0 | -10.3 | 0.5 | -18.7 | nt | nt | nt | nt | nt
O=C(CC1CCCC1)NCCS(=O)(=O)N1CCN(c2ccccc2)CC1 | 20.7 | nt | nt | nt | 0.1 | nt | nt | nt | nt | nt | nt
Cc1cc(C)c(NC(=O)CSc2nnc(-c3ccncc3)n2Cc2ccco2)c(C)c1 | 10.7 | 69.9* | 2.8 | -7.1 | 1.1 | -26.5 | 7.2 | 8.5 | 1.1 | 4.5 | 1.8
CN(C(=O)c1ccc(-c2ccccc2)cc1)C1CCCCC1 | 7.2 | 28.7 | 8.1 | 37.3 | -0.4 | 61.2* | 14.0 | 20.1 | 29.9 | 22.1 | 4.4
Cc1cc(C)nc(NC(=O)/C=C/c2ccc(Cl)cc2Cl)c1 | 15.4 | 58.6* | 12.2 | 61.5* | -2.6 | 76.3* | 10.0 | 17.7 | 78.7* | 34.3 | 10.6
Oc1c(CN2CCCC(C(F)(F)F)C2)cc(Cl)c2ccccc12 (stereo unspecified) | -246.0 | 13.5 | 9.5 | 16.3 | -13.1 | 9.1 | nt | nt | nt | nt | nt
O=C(O)Cc1cn(Cc2ccc(F)cc2)c2ccccc12 | 0.6 | 3.6 | -0.6 | 1.9 | 1.4 | 0.0 | nt | nt | nt | nt | nt
COc1ccc2nc(NC(=O)c3ccco3)sc2c1 | -204.0 | 93.1* | nt | 86.9* | 1.1 | 87.8* | 93.0* | 93.4* | 100.6* | 93.7* | 79.4*
O=C(Nc1nc2c(Cl)cccc2s1)c1ccc(Br)o1 | -154.7 | 1.6 | 3.6 | -2.5 | -13.2 | -1.6 | nt | nt | nt | nt | nt
